Source: PubChem BioAssay
RBBP9 inhibitor: human RBBP9 hydrolase inhibition. O75884. recombinant RBBP9, FP-Rh probe fluorescence polarization. inhibition, % at 7.94 µM. 220,000 tested, 0.2% active. AID 1515;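 active = inhibition above the campaign mean of all tested compounds plus 3 SD, cut at about 14% in these data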;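 also: plate controls were DMSO wells with RBBP9 for no effect and wells lacking RBBP9 protein for full effect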
Target sequence (O75884 whole entry, looked up): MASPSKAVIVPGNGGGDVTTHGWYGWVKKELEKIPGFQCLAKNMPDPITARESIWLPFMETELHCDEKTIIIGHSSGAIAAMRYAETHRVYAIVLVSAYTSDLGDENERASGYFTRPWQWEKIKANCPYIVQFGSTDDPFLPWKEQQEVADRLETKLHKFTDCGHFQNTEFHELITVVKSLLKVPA
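System: RBBP9 protein | Quantity: 2.5 µM RBBP9 dispensing solution, before mixing | Reagent: FP-Rh probe, 375 nM dispensing solution | Timing: Enzyme-compound preincubation 30 min, then probe labeling 45 min, 25 °C | Measured by: Fluorescence polarization | Read-out: % inhibition | Replication: One well per compound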
Fam108B inh: Fam108B inhibition, counter-screen for RBBP9 inhibitors. AID 1947. inhibition, % at 9.51 µM. 300,000 tested, 0.33% active. recombinant Fam108B, FP-Rh probe fluorescence polarization;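 active = inhibition above the screen mean inhibition plus 3 SD, computed separately per campaign, cut at about 18% in these data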;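 also: inhibitors lower polarization as less probe binds the enzyme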
GSTO1 counter: counter-screen for RBBP9 inhibitors: inhibitors of human GSTO1. 300,000 tested, 1.1% active. inhibition, % at 5.96 µM. P78417. recombinant GSTO1, activity-based probe fluorescence polarization;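 active = inhibition above the campaign mean inhibition plus 3 SD, cut at about 35% in these data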;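 also: 0% = GSTO1-1 with DMSO and 100% = wells lacking GSTO1-1 enzyme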
Target sequence (P78417 whole entry, looked up): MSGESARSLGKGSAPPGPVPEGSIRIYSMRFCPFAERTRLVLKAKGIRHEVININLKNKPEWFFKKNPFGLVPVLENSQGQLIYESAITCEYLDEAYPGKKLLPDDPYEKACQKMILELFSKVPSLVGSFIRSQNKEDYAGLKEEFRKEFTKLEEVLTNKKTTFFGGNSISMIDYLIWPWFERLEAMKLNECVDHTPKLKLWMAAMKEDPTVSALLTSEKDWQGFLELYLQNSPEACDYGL
PME-1 inh: PME-1 (human) inhibition | Q9Y570 | recombinant PME-1, FP-Rh probe fluorescence polarization | inhibition, % at 5.9 µM | 320,000 tested, 0.53% active | AID 2130;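 active = inhibition above the campaign mean of all compounds plus 3 SD, cut at about 26% in these data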;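 also: competitive labeling of PME-1 active site by serine hydrolase directed probe; 0% = PME-1 with DMSO and 100% = wells lacking PME-1 enzyme; inhibitors block probe labeling so polarization falls and inhibition rises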
PRMT1 inh: blocks human protein arginine methyltransferase 1 | recombinant PRMT1, activity-based probe fluorescence polarization | inhibition, % at 2.79 µM | 370,000 tested, 1.3% active | AID 652257;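 active = inhibition above about 21% made by adding two undisclosed values, limit read from the data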
PAD4 FP inh: blocks human protein arginine deiminase 4; Q9UM07; recombinant PAD4, RCA probe fluorescence polarization; inhibition, % at 6.36 µM; 330,000 tested, 0.41% active; AID 485272;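 active = percent inhibition above a cutoff equal to the mean of all tested compounds plus 3 SD, cut at about 15% in these data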;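 also: 0% = PAD4 with RCA probe and DMSO and 100% = probe without PAD4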
PRMT1 confirm: PRMT1 (human) inhibition, FP confirmation; shares compounds with PRMT1 inh; recombinant His-PRMT1, activity-based probe fluorescence polarization; inhibition, % at 2.79 µM; 3,300 tested, 42% active; AID 687036;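 active = mean inhibition across replicates above the hit cutoff derived for the earlier primary screen, cut at about 22% in these data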
Starred values were filed as active, the others as inactive; · = no result shown. Rows were chosen to be rich in hits. Some 2.3% of all compounds tested hit in one or more screens of this group.

SMILES	RBBP9 inhibitor	Fam108B inh	GSTO1 counter	PME-1 inh	PRMT1 inh	PAD4 FP inh	PRMT1 confirm
CC(C)CC1CC(C)(c2csc(NNC(=O)c3ccccc3)n2)OC1=O (stereo not drawn)	-10.4	-1.5	-1.0	2.4	41.5*	-1.7	-3.3
CCOC(=O)c1c(C)[nH]c(O)c1C=Nc1ccc(C(F)(F)F)cc1	1.3	11.2	8.2	9.9	28.8*	3.4	14.4
O=S(=O)(Nc1ccccc1F)c1cccc(NC(=S)NCCN2CCOCC2)c1	·	·	·	·	73.0*	6.0	60.8*
CCOC(=O)C1CSC2(CCC(c3ccccc3)CC2)N1 (stereo not drawn)	-8.8	2.7	4.3	-1.2	47.5*	-1.3	27.5*
Cc1cc(C)nc(SCNC(=O)c2ccccc2)n1	1.0	0.9	32.0	-7.3	33.8*	-2.2	-1.6
CCN1CCN(C(=S)c2ccc(Cl)c(Cl)c2)CC1	3.6	4.1	4.6	-2.1	63.5*	-2.1	48.6*
CCCCCC[N+](C)(C)CCSSCC[N+](C)(C)CCCCCC	0.5	-1.4	20.1	-1.8	90.6*	-2.0	55.6*
CCOc1ccc(N2C(=O)CC(NCCc3ccc(S(N)(=O)=O)cc3)C2=O)cc1 (stereo not drawn)	-1.4	-2.1	-9.0	-3.6	52.8*	-8.3	3.4
O=C(c1ccc2ncsc2c1)N1CCCC(C(F)(F)F)C1 (stereo not drawn)	·	-1.7	-0.8	-3.6	18.5	0.0	·
O=C(Cn1cnc2c(NCc3ccccc3)ncnc21)NCc1ccccn1	·	·	·	·	-2.7	1.9	·
Cc1ccc(NC(=O)CSc2nc(N)cc(=O)[nH]2)cc1S(=O)(=O)N1CCOCC1	-5.3	0.9	-11.2	-3.8	1.0	-4.9	·
O=C(CC1SC(=O)NC1=O)Nc1ccc(Cl)cc1 (stereo not drawn)	-2.7	-5.9	2.0	0.7	40.1*	-16.8	39.1*
COC(=O)c1ccc2c(c1)sc(=NC(=O)CCS(=O)(=O)c1ccccc1)n2C	·	-4.2	-6.9	-5.3	-0.5	-0.5	·
CCOC(=O)C(C(=O)OCC)c1cc(Br)c2noc3c2c1C(=O)c1ccccc1-3	-4.4	7.2	29.8	23.4	31.8*	1.5	53.5*
O=C(NC1CC1)c1c(O)c2ccccc2[nH]c1=O	·	·	·	·	-2.2	·	·
Cc1nnc(SCC(=O)Nc2sc3c(c2C(N)=O)CCC(C)C3)[nH]c1=O (stereo not drawn)	·	·	·	-6.3	25.9*	-4.2	51.0*
CC(=O)Nc1ccc(N2C(=O)CC(Sc3nc4ccccc4s3)C2=O)cc1 (stereo not drawn)	0.2	-4.4	0.7	-2.4	16.4	-1.5	·
CSCc1cc(N2CCOCC2)nc(-c2ccccc2)n1	-5.3	-3.2	1.3	3.1	-3.0	-1.1	·
Nc1ccccc1SSc1ccccc1N	-11.4	9.6	-14.8	-3.3	82.6*	8.0	83.8*
Cc1cn([C@H]2C[C@H](O)[C@@H](CNC(=O)[C@H](N)Cc3cscn3)O2)c(=O)[nH]c1=O	·	·	·	·	2.1	·	·
Nc1c(C(=O)Nc2ccc(Cl)c(Cl)c2)sc2nc(-c3cccnc3)ccc12	-22.9	-2.2	-0.8	8.0	26.4*	-1.4	6.3
CCOC(=O)c1c(-c2ccc(C)o2)csc1NC(=O)CSc1ncn[nH]1	-2.4	-1.4	4.3	6.7	32.6*	2.0	13.7
O=[N+]([O-])c1ccc(OCc2cn([C@@H](CO)c3ccccc3)nn2)c(Br)c1	·	-4.2	5.0	2.6	-0.1	-2.5	·
COc1ccc(O)c(/C=N/NC(=O)c2ccc(CSc3nc(C)cc(C)n3)cc2)c1	-8.2	8.0	5.4	17.7	3.4	-3.1	·
O=C1C2C3C=CC(C3=C3CCCCC3)C2C(=O)N1c1ccccc1 (stereo not drawn)	0.8	-0.3	-5.1	3.2	43.2*	-16.1	1.6
SMILES	RBBP9 inhibitor	Fam108B inh	GSTO1 counter	PME-1 inh	PRMT1 inh	PAD4 FP inh	PRMT1 confirm
Cc1ccc(C(=O)CSc2ccccn2)cc1	-4.6	-3.1	6.3	-8.3	61.5*	-0.6	39.9*
Cc1ccc(S(=O)(=O)CCSC(=N)N)cc1	-4.0	4.5	6.2	3.0	25.0*	5.6	6.8
Cc1ccc[n+](-c2nc([O-])sc2C=O)c1	-3.0	6.9	21.1	-0.3	57.6*	1.6	62.5*
Cc1cc(C)c(NC(=S)NCC2CCN(C(C)c3ccccc3)C2)c(C)c1 (stereo not drawn)	-1.4	-2.4	3.1	-6.7	41.7*	1.2	72.4*
CC(=O)N(C(C)=O)N1C(=O)c2cccc3c(N4CCOCC4)ccc(c23)C1=O	-9.5	1.6	8.6	-11.6	28.2*	3.4	7.1
COC(=O)c1ccc(NCc2c(O)ccc(O)c2Br)cc1Cl	·	·	·	·	82.5*	·	15.1
Cc1cccc(C(=O)Oc2ccc(/C=N/O)cc2)c1	-7.7	2.2	12.8	-2.2	-1.0	3.8	·
c1ccc2c(Nc3ccc(N4CCOCC4)cc3)nc(N3CCOCC3)nc2c1	·	-0.5	-4.7	-0.1	-1.8	-4.9	·
Cc1cccc(Nc2nc(N)nc(N)c2N=O)c1	·	·	·	·	0.4	·	·
CCN1/C(=C\C(=S)Nc2ccccc2)Sc2ccccc21	11.5	-1.5	7.3	-4.8	71.0*	13.4	16.2
N#CC1=C2SCN(c3ccc(F)cc3)CN2C(=O)CC1c1cccc(F)c1 (stereo not drawn)	3.0	-6.6	3.4	-4.9	27.5*	0.3	60.6*
O=C(CSc1nc2ccccc2o1)Nc1nncs1	-3.4	0.7	24.2	-5.0	0.6	-4.6	·
COc1ccc(C2CC(=O)N3CN(c4ccc(C)c(Cl)c4)CSC3=C2C#N)cc1OC (stereo not drawn)	-3.7	1.3	6.2	-4.0	41.0*	-2.2	24.9*
O=C1NC(=O)/C(=C\c2ccc(N3CCOCC3)o2)N1	8.6	-4.0	5.7	-3.8	30.3*	-6.0	12.4
Cn1c(=O)oc2cc(S(=O)(=O)NCCC(=O)NC3CCCC3)ccc21	-4.1	0.6	4.2	2.8	-0.2	2.5	·
O=C(CCN1C(=O)/C(=C/c2ccco2)SC1=S)Nc1ccc(C(=O)O)c(O)c1	·	10.6	19.9	-24.6	39.0*	-9.0	30.2*
COCCCN(C(=O)c1cc(-c2ccco2)nc2ccccc12)c1c(N)n(Cc2ccccc2)c(=O)[nH]c1=O	·	5.6	-1.1	-2.8	47.2*	-5.0	10.6
COc1ccc(CNC(=O)c2noc(C(C)C)c2[N+](=O)[O-])cc1	-5.3	2.6	22.8	2.8	-3.2	-2.5	·
CN(C)c1ccc2cc(S(=O)(=O)O)cc(O)c2c1	·	·	·	·	102.3*	·	32.6*
